ChEMBL document CHEMBL4052823, “Extra Sugar on Vancomycin: New Analogues for Combating Multidrug-Resistant Staphylococcus aureus and Vancomycin-Resistant Enterococci” (J Med Chem, 2018)
In brackets after ≈: the same amount, converted by molar mass.

What was measured:
Assay type in all cases: functional
Staphylococcus aureus [1] = assay: Antibacterial activity against vancomycin/methicillin-susceptible Staphylococcus aureus Newman […] after 24 hrs by broth microdilution method
Summary of the method: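 Broth microdilution in cation-adjusted Mueller-Hinton II broth. […] Each well received ~10^5 CFU of exponential-phase bacteria and was incubated at 37 °C for 24 h. MIC was taken as the lowest concentration giving complete growth inhibition, interpreted per CLSI.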

Staphylococcus aureus [2] = assay: Antibacterial activity against healthcare-associated methicillin-resistant/vancomycin-intermediate Staphylococcus aureus Mu50 after 24 hrs by broth microdilution method; details: Mu50, 24 h
Summary of the method: (§1)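 Broth microdilution in cation-adjusted Mueller-Hinton II broth. DMSO stocks were diluted in broth and twofold serially from 128 to 0.0625 μg/mL or lower. Each well was inoculated with ~10^5 CFU of exponential-phase bacteria and incubated at 37 °C for 24 h. MIC was the lowest concentration giving complete growth inhibition, read per CLSI. Growth controls contained broth plus DMSO.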

Enterococcus faecium [3] = assay: Antibacterial activity against glycopeptide-resistant Enterococcus faecium Efm-HS-0649 vanA after 24 hrs by broth microdilution method; details: Efm-HS-0649, 24 h; summary of the method: as §1
Enterococcus faecium [4] = assay: Antibacterial activity against glycopeptide-resistant Enterococcus faecium Efm-HS-06188 vanA after 24 hrs by broth microdilution method; details: Efm-HS-06188, 24 h; summary of the method: as §1
Enterococcus faecium [5] = assay: Antibacterial activity against glycopeptide-resistant Enterococcus faecium Efm-HS-0847 vanM after 24 hrs by broth microdilution method; details: Efm-HS-0847, 24 h; summary of the method: as §1
Enterococcus faecium [6] = assay: Antibacterial activity against glycopeptide-resistant Enterococcus faecium Efm-HS-08257 vanM after 24 hrs by broth microdilution method; details: Efm-HS-08257, 24 h; summary of the method: as §1
Enterococcus faecium [7] = assay: Antibacterial activity against glycopeptide-resistant Enterococcus faecium Efm-HS-vb01 vanB after 24 hrs by broth microdilution method; details: Efm-HS-vb01, 24 h; summary of the method: as §1

| SMILES | MIC90 (Staphylococcus aureus [1]) [µg/mL] | MIC90 (Staphylococcus aureus [2]) [µg/mL] | MIC (Enterococcus faecium [3]) [µg/mL] | MIC (Enterococcus faecium [4]) [µg/mL] | MIC (Enterococcus faecium [5]) [µg/mL] | MIC (Enterococcus faecium [6]) [µg/mL] | MIC (Enterococcus faecium [7]) [µg/mL] |
| --- | --- | --- | --- | --- | --- | --- | --- |
| CCCCCCc1ccc(CN[C@@]2(C)C[C@H](O[C@H]3[C@H](Oc4c5cc6cc4Oc4ccc(cc4Cl)[C@@H](O)[C@@H](NC(=O)[C@@H](CC(C)C)NC)C(=O)N[C@@H](CC(N)=O)C(=O)N[C@H]6C(=O)N[C@H]4C(=O)N[C@H](C(=O)N[C@H](C(=O)O)c6cc(O)c(CN[C@H]7C(O)O[C@H](CO)[C@H](O)[C@@H]7O)c(O)c6-c6cc4ccc6O)[C@H](O)c4ccc(c(Cl)c4)O5)O[C@H](CO)[C@@H](O)[C@@H]3O)O[C@@H](C)[C@H]2O)cc1 (some centres undefined) | 0.25 (≈ 0.138 µM) | 0.5 (≈ 0.276 µM) | 8 (≈ 4.41 µM) | 8 (≈ 4.41 µM) | 32 (≈ 17.6 µM) | 16 (≈ 8.82 µM) | 1 (≈ 0.551 µM) |
| CN[C@H](CC(C)C)C(=O)N[C@H]1C(=O)N[C@@H](CC(N)=O)C(=O)N[C@H]2C(=O)N[C@H]3C(=O)N[C@H](C(=O)N[C@H](C(=O)O)c4cc(O)c(CNCP(=O)(O)O)c(O)c4-c4cc3ccc4O)[C@H](O)c3ccc(c(Cl)c3)Oc3cc2cc(c3O[C@@H]2O[C@H](CO)[C@@H](O)[C@H](O)[C@H]2O[C@H]2C[C@](C)(NCc3ccc(-c4ccc(Cl)cc4)cc3)[C@H](O)[C@H](C)O2)Oc2ccc(cc2Cl)[C@H]1O | 0.5 (≈ 0.282 µM) | 0.5 (≈ 0.282 µM) | 2 (≈ 1.13 µM) | 4 (≈ 2.26 µM) | 2 (≈ 1.13 µM) | 0.12 (≈ 0.0677 µM) | 0.25 (≈ 0.141 µM) |
| CCCCCCCCCCNCCN[C@@]1(C)C[C@H](O[C@H]2[C@H](Oc3c4cc5cc3Oc3ccc(cc3Cl)[C@@H](O)[C@@H](NC(=O)[C@@H](CC(C)C)NC)C(=O)N[C@@H](CC(N)=O)C(=O)N[C@H]5C(=O)N[C@H]3C(=O)N[C@H](C(=O)N[C@H](C(=O)O)c5cc(O)c(CN[C@@H]6C(O)O[C@H](CO)[C@@H](O)[C@@H]6O)c(O)c5-c5cc3ccc5O)[C@H](O)c3ccc(c(Cl)c3)O4)O[C@H](CO)[C@@H](O)[C@@H]2O)O[C@@H](C)[C@H]1O (some centres undefined) | 8 (≈ 4.39 µM) | 32 (≈ 17.5 µM) | 64 (≈ 35.1 µM) | 64 (≈ 35.1 µM) | 32 (≈ 17.5 µM) | 8 (≈ 4.39 µM) | 16 (≈ 8.77 µM) |
| CN[C@H](CC(C)C)C(=O)N[C@H]1C(=O)N[C@@H](CC(N)=O)C(=O)N[C@H]2C(=O)N[C@H]3C(=O)N[C@H](C(=O)N[C@H](C(=O)O)c4cc(O)c(CNCCO[C@H]5O[C@H](CO)[C@@H](O)[C@H](O)[C@@H]5O)c(O)c4-c4cc3ccc4O)[C@H](O)c3ccc(c(Cl)c3)Oc3cc2cc(c3O[C@@H]2O[C@H](CO)[C@@H](O)[C@H](O)[C@H]2O[C@H]2C[C@](C)(NCc3ccc(-c4ccc(Cl)cc4)cc3)[C@H](O)[C@H](C)O2)Oc2ccc(cc2Cl)[C@H]1O | 2 (≈ 1.06 µM) | 4 (≈ 2.12 µM) | 0.5 (≈ 0.265 µM) | 1 (≈ 0.53 µM) | 2 (≈ 1.06 µM) | 0.12 (≈ 0.0637 µM) | 2 (≈ 1.06 µM) |
| CN[C@H](CC(C)C)C(=O)N[C@H]1C(=O)N[C@@H](CC(N)=O)C(=O)N[C@H]2C(=O)N[C@H]3C(=O)N[C@H](C(=O)N[C@H](C(=O)O)c4cc(O)cc(O)c4-c4cc3ccc4O)[C@H](O[C@H]3C[C@](C)(N)[C@@H](O)[C@H](C)O3)c3ccc(c(Cl)c3)Oc3cc2cc(c3O[C@@H]2O[C@H](CO)[C@@H](O)[C@H](O)[C@H]2O[C@H]2C[C@](C)(NCc3ccc(-c4ccc(Cl)cc4)cc3)[C@@H](O)[C@H](C)O2)Oc2ccc(cc2Cl)[C@H]1O [ORITAVANCIN] | 0.06 (≈ 0.0335 µM) | 0.06 (≈ 0.0335 µM) | 0.25 (≈ 0.139 µM) | 0.25 (≈ 0.139 µM) | 1 (≈ 0.558 µM) | 0.5 (≈ 0.279 µM) | 0.25 (≈ 0.139 µM) |
| CCCCCCCCCCC(=O)N[C@@]1(C)C[C@H](O[C@H]2[C@H](Oc3c4cc5cc3Oc3ccc(cc3Cl)[C@@H](O)[C@@H](NC(=O)[C@@H](CC(C)C)NC)C(=O)N[C@@H](CC(N)=O)C(=O)N[C@H]5C(=O)N[C@H]3C(=O)N[C@H](C(=O)N[C@H](C(=O)O)c5cc(O)c(CNCCCNC(=O)[C@H](O)[C@@H](O)[C@H](O)[C@H](O)CO)c(O)c5-c5cc3ccc5O)[C@H](O)c3ccc(c(Cl)c3)O4)O[C@H](CO)[C@@H](O)[C@@H]2O)O[C@@H](C)[C@H]1O | 16 (≈ 8.5 µM) | 32 (≈ 17 µM) | – | – | – | – | – |
| CN[C@H](CC(C)C)C(=O)N[C@H]1C(=O)N[C@@H](CC(N)=O)C(=O)N[C@H]2C(=O)N[C@H]3C(=O)N[C@H](C(=O)N[C@H](C(=O)O)c4cc(O)c(CN[C@H]5C(O)O[C@H](CO)[C@H](O)[C@@H]5O)c(O)c4-c4cc3ccc4O)[C@H](O)c3ccc(c(Cl)c3)Oc3cc2cc(c3O[C@@H]2O[C@H](CO)[C@@H](O)[C@H](O)[C@H]2O[C@H]2C[C@](C)(NCc3ccc(C#C[Si](C)(C)C)cc3)[C@H](O)[C@H](C)O2)Oc2ccc(cc2Cl)[C@H]1O (some centres undefined) | 0.5 (≈ 0.274 µM) | 2 (≈ 1.09 µM) | – | – | – | – | – |
| CN[C@H](CC(C)C)C(=O)N[C@H]1C(=O)N[C@@H](CC(N)=O)C(=O)N[C@H]2C(=O)N[C@H]3C(=O)N[C@H](C(=O)N[C@H](C(=O)O)c4cc(O)c(CNCCO)c(O)c4-c4cc3ccc4O)[C@H](O)c3ccc(c(Cl)c3)Oc3cc2cc(c3O[C@@H]2O[C@H](CO)[C@@H](O)[C@H](O)[C@H]2O[C@H]2C[C@](C)(NCc3ccc(-c4ccncc4)cc3)[C@H](O)[C@H](C)O2)Oc2ccc(cc2Cl)[C@H]1O | 0.5 (≈ 0.296 µM) | 2 (≈ 1.18 µM) | – | – | – | – | – |
| CN[C@H](CC(C)C)C(=O)N[C@H]1C(=O)N[C@@H](CC(N)=O)C(=O)N[C@H]2C(=O)N[C@H]3C(=O)N[C@H](C(=O)N[C@H](C(=O)O)c4cc(O)c(CNCCCNC(=O)[C@H](O)[C@@H](O)[C@H](O[C@@H]5O[C@H](CO)[C@H](O)[C@H](O)[C@H]5O)[C@H](O)CO)c(O)c4-c4cc3ccc4O)[C@H](O)c3ccc(c(Cl)c3)Oc3cc2cc(c3O[C@@H]2O[C@H](CO)[C@@H](O)[C@H](O)[C@H]2O[C@H]2C[C@](C)(NCc3ccc(-c4ccc(Cl)cc4)cc3)[C@H](O)[C@H](C)O2)Oc2ccc(cc2Cl)[C@H]1O | 0.25 (≈ 0.12 µM) | 0.5 (≈ 0.241 µM) | – | – | – | – | – |
| CCCCCCCCCCNCCN[C@@]1(C)C[C@H](O[C@H]2[C@H](Oc3c4cc5cc3Oc3ccc(cc3Cl)[C@@H](O)[C@@H](NC(=O)[C@@H](CC(C)C)NC)C(=O)N[C@@H](CC(N)=O)C(=O)N[C@H]5C(=O)N[C@H]3C(=O)N[C@H](C(=O)N[C@H](C(=O)O)c5cc(O)c(CNCCO[C@@H]6O[C@H](CO)[C@@H](O)[C@H](O)[C@H]6O)c(O)c5-c5cc3ccc5O)[C@H](O)c3ccc(c(Cl)c3)O4)O[C@H](CO)[C@@H](O)[C@@H]2O)O[C@@H](C)[C@H]1O | 4 (≈ 2.14 µM) | 16 (≈ 8.57 µM) | – | – | – | – | – |
| CCCCCCCCCN[C@@]1(C)C[C@H](O[C@H]2[C@H](Oc3c4cc5cc3Oc3ccc(cc3Cl)[C@@H](O)[C@@H](NC(=O)[C@@H](CC(C)C)NC)C(=O)N[C@@H](CC(N)=O)C(=O)N[C@H]5C(=O)N[C@H]3C(=O)N[C@H](C(=O)N[C@H](C(=O)O)c5cc(O)c(CNCCO)c(O)c5-c5cc3ccc5O)[C@H](O)c3ccc(c(Cl)c3)O4)O[C@H](CO)[C@@H](O)[C@@H]2O)O[C@@H](C)[C@H]1O | 0.12 (≈ 0.0728 µM) | 0.5 (≈ 0.303 µM) | – | – | – | – | – |
| CCCCCCCCCCNCCN[C@@]1(C)C[C@H](O[C@H]2[C@H](Oc3c4cc5cc3Oc3ccc(cc3Cl)[C@@H](O)[C@@H](NC(=O)[C@@H](CC(C)C)NC)C(=O)N[C@@H](CC(N)=O)C(=O)N[C@H]5C(=O)N[C@H]3C(=O)N[C@H](C(=O)N[C@H](C(=O)O)c5cc(O)c(CNCCO[C@@H]6O[C@H](CO)[C@@H](O)[C@H](O)[C@H]6NC(C)=O)c(O)c5-c5cc3ccc5O)[C@H](O)c3ccc(c(Cl)c3)O4)O[C@H](CO)[C@@H](O)[C@@H]2O)O[C@@H](C)[C@H]1O | 1 (≈ 0.524 µM) | 4 (≈ 2.1 µM) | – | – | – | – | – |
